# High-throughput results (PubChem)
# KCNQ1 act: potentiates or activates the human KCNQ1 potassium channel; P51787; CHO-K1 KCNQ1, thallium flux FluxOR fluorescence; active compounds read high; B-score at 10 µM; actives 0.35% (n = 310,000); AID 2648;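 active = fluorescence ratio B-score, a plate-corrected score, at least three library SD, with initial intensity B-score within 5 SD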
#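 assay system = CHO-K1 cells stably expressing KCNQ1 | medium = assay buffer, equal DMSO in all wells | timing = 37 °C overnight plating, 90-min dark dye load, 20-min compound pretreatment | measured by = kinetic FluxOR thallium fluorescence, 10-s 1-Hz baseline, 110-s post-stimulus read | measure = fluorescence change relative to baseline, converted to B score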
# hERG protect: compounds protecting human hERG from proarrhythmic drug block | CHO-hERG, FluxOR thallium flux, dofetilide IC70 present | activation (rescue from dofetilide block), less the hit threshold, % at 10 µM | actives 0.51% (n = 310,000) | AID 1511;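 active = activation above the mean of controls blocked by dofetilide plus 5 SD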;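 also: thallium influx through hERG after potassium depolarization seen as dye fluorescence rise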
# KCNK3 inh: human KCNK3 channel inhibition, primary screen; CHO-KCNK3 thallium flux, FluxOR fluorescence; active compounds read low; AID 602410; O14649; actives 0.84% (n = 340,000); B-score at 10 µM;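 active = B-score under library mean minus 4 SD, starting fluorescence ratio at most library mean plus 5 SD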;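 also: more negative B-score means stronger inhibition of thallium flux through KCNK3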
# Kir21 block: blocks the mouse Kir2.1 inward-rectifier potassium channel. P35561. HEK293-Kir2.1, FluxOR thallium flux fluorescence; active compounds read low. B-score at 10 µM. actives 0.85% (n = 310,000). AID 1672;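 active = fluorescence ratio B-score at or below minus 3 SD of library scores, with starting-brightness B-score within 2 SD, cut at about -4.2 in these data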;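 also: channel flux triggered by added potassium and thallium sulfate stimulus; B-score of peak minus minimum fluorescence over baseline after thallium stimulus; more negative B-score means stronger Kir2.1 block with less thallium influx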
# Target sequence (P35561 whole entry, looked up): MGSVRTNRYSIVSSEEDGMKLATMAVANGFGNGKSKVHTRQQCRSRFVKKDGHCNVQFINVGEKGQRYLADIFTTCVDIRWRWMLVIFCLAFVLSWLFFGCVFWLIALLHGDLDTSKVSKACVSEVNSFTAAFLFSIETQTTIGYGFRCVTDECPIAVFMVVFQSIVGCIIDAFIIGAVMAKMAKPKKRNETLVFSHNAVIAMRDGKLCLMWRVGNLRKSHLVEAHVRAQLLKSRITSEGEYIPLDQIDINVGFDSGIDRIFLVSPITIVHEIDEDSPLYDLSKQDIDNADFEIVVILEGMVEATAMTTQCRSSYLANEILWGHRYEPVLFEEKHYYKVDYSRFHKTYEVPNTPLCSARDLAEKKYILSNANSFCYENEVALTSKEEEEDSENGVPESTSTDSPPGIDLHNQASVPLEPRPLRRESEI
# KCNQ1 block: blocks the human KCNQ1 potassium channel; CHO-K1 KCNQ1, FluxOR thallium flux fluorescence; active compounds read high; B-score at 10 µM; P51787; actives 1.3% (n = 310,000);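 active = compounds whose thallium flux B-score, printed positive for inhibition, exceeds three library SD while starting fluorescence stays within three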;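 also: channel opened by potassium depolarization with thallium stimulus after 20 min compound exposure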
# KCNK9 block: human KCNK9 channel inhibition; Q9NPC2; HEK293 KCNK9, FluxOR thallium flux fluorescence; active compounds read low; AID 488922; actives 1.2% (n = 310,000); B-score at 10 µM;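 active = ratio B-score over 3 SD below the library mean, with starting fluorescence within 5 SD of its mean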;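 also: negative B-score means less thallium flux so channel inhibition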
# KCNK9 inh conf: confirmation of human KCNK9 potassium channel inhibitors | shares compounds with KCNK9 block | HEK293 KCNK9 cells, FluxOR thallium flux fluorescence | inhibition, % at 10 µM | actives 43% (n = 4,900) | AID 492992;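 active = thallium signal inhibited by more than 5 SD of the compound-free buffer control wells, on both duplicate plates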;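 also: 0% = assay buffer control wells without compound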
# Kir2-1 spec: mouse Kir2.1 off-target activity of KCNK9 modulators. shares compounds with KCNK9 block. inhibition, % at 10 µM. actives 4% (n = 4,900). Kir2.1 cells, FluxOR thallium flux fluorescence. AID 492993;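 active = thallium signal drop more than 5 SD beyond the mean of the no-compound control wells, seen in both duplicate plates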;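 also: signal is fluorescence rise after thallium addition divided by baseline fluorescence; plate controls were assay buffer only for no effect and full block by chlorpromazine control for full effect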
# HEK293 Tl ctr: second counter-screen for KCNK9 modulators: effect in non-induced cells; shares compounds with KCNK9 block; non-induced KCNK9-HEK293, FluxOR thallium flux; inhibition, % at 10 µM; actives 40% (n = 4,900); AID 492997;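 active = thallium signal drop beyond 5 SD of the untreated control mean, on both duplicate plates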;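 also: plate controls were buffer only IC0 wells for no effect and SID17386958 at its maximal inhibitory level for full effect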
# * hit, by the source's call; i = inactive; . = no result shown. Compounds with a hit are over-represented: about 3.7% of the library has one in this group of screens.
SMILES,KCNQ1 act,hERG protect,KCNK3 inh,Kir21 block,KCNQ1 block,KCNK9 block,KCNK9 inh conf,Kir2-1 spec,HEK293 Tl ctr
CC(=O)NN1C(=O)/C(=C\c2ccc(O)cc2)SC1=S,i,-5,i,-1.8,i,i,.,.,.
Cc1ccnc(NC(=O)c2ccc3[nH]c(=O)c(=O)[nH]c3c2)c1,i,-5,i,3.4,i,i,.,.,.
Cc1cccc(Nc2nc(NCc3ccco3)nc(N)c2[N+](=O)[O-])c1,i,-9,i,0.32,i,i,.,.,.
Cc1c(Cl)cccc1NC(=O)COC(=O)c1c2c(nc3ccccc13)CCN(Cc1ccccc1)C2,i,-9,i,2.1,i,-12*,60%*,i,32%*
O=C(CN1C(=O)NC2(CCCCC2)C1=O)Oc1ccc2c(C(F)(F)F)cc(=O)oc2c1,i,-9,i,-1.8,i,i,.,.,.
Cc1cc(C)cc(SCc2noc(C(=O)NCCC(C)C)c2C(=O)NCCC(C)C)c1,i,-7,i,0.06,i,i,i,i,i
COc1ccc(-n2c(SCC(=O)Nc3ccc4c(c3)OCO4)nc3ccccc3c2=O)cc1,i,-7,i,1.3,i,-9.3*,38%*,i,36%*
COc1cc(CNCCO)cc(Cl)c1OCc1ccc(Cl)cc1Cl,i,-20,i,-11*,i,-8.7*,46%*,62%*,i
CC(=O)N1N=C(c2ccc(Cl)cc2)OC1c1ccc(C(C)C)cc1 (stereo not drawn),i,-6,i,2.3,6*,i,i,i,27%*
O=C(COC(=O)C1CC1)NCCc1ccccc1,.,.,i,.,.,.,.,.,.
COC(=O)CCCC(=O)N1CCCC(C(=O)c2ccc(OC)cc2C)C1 (stereo not drawn),i,0,i,-0.48,i,i,i,i,i
Cc1ccccc1COc1ccc(/C=N/NC(=O)c2nnn(-c3nonc3N)c2CN2CCC(C)CC2)cc1,i,-4,i,0.57,i,i,i,i,i
CCc1ccc(NC(=O)Cn2nc(C(=O)O)c3ccccc3c2=O)cc1,i,-5,i,-1.4,i,i,.,.,.
COc1ccc(C2CC2/C(C)=N/OC(=O)c2ccc(F)cc2)cc1 (stereo not drawn),i,-9,i,-0.04,i,i,i,i,i
CCn1cc(C2=NC(C)(C)CO2)c2ccccc21,i,-8,i,0.27,i,i,i,i,i
Cc1ccc(OCC(=O)N2CCC(C)CC2)c([N+](=O)[O-])n1,.,.,i,.,.,.,.,.,.
O=C(Cc1c(F)cccc1Cl)Nc1cc(S(=O)(=O)N2CCOCC2)ccc1N1CCOCC1,.,.,i,.,.,.,.,.,.
COc1ccc(OC)c(Nc2ncnc3sc(-c4ccccc4)cc23)c1,i,-9,i,-0.05,i,-11*,i,i,32%*
Cc1ccc(CN2CCc3c(OCc4ccc(F)cc4)cccc3C2=O)cc1,i,-11,i,-1.8,i,-13*,71%*,i,42%*
CC(NC(=O)/C(C#N)=C/c1ccc(C(=O)O)cc1)c1ccccc1 (stereo not drawn),i,-12,i,0.01,i,i,i,i,i
Cc1ccc(S(=O)(=O)n2nccc2-c2c(-c3ccc(Cl)cc3)noc2C)cc1,i,-7,i,-0.71,i,-12*,i,i,36%*
COc1cccc(-n2c(=O)n(Cc3ccccc3)c(=O)c3[nH]cnc32)c1,i,-13,i,1.2,i,i,.,.,.
C/C(CC(=O)NCc1ccccc1Cl)=N/NC(=O)c1ccccn1,i,-1,i,1.4,i,i,.,.,.
CC1(C)Cc2c(C#N)c(SCCO)nc(N3CCOCC3)c2CO1,i,-11,i,0.22,i,i,.,.,.
Cc1ccc(OCc2cc(C(=O)NCc3ccc(OC(F)(F)F)cc3)no2)cn1,i,-2,i,-0.53,i,i,.,.,.
SMILES,KCNQ1 act,hERG protect,KCNK3 inh,Kir21 block,KCNQ1 block,KCNK9 block,KCNK9 inh conf,Kir2-1 spec,HEK293 Tl ctr
COc1c(C)cc(Br)cc1C(=O)Nc1cccc(NC(=O)c2ccco2)c1,i,-15,-11*,-0.29,i,-11*,67%*,i,i
Cc1ccc(C2(C)NC(=O)N(CC(=O)NNC(=O)c3cc(C)oc3C)C2=O)cc1 (stereo not drawn),i,-11,i,0,i,i,.,.,.
CC(C)(C)n1nnnc1C(c1ccc(Cl)cc1)N(Cc1cccnc1)Cc1ccco1 (stereo not drawn),i,-10,-10*,-1.3,6*,-14*,52%*,i,39%*
CCOC(=O)C1CCCN(Cc2cc(=O)oc3cc(C)c(C)cc23)C1 (stereo not drawn),i,-19,i,-2.7,i,i,i,i,i
COc1cccc(CN2CCN(Cc3cccc(Oc4ccccc4)c3)CC2)c1OC,i,-10,i,-1.5,i,i,i,i,i
COc1ccccc1-c1nc2c3ccccc3nc(=S)n2[nH]1,i,-9,i,0.71,i,i,.,.,.
COc1cc(NC(=O)c2cccc(C)c2)ccc1NC(=O)c1cc2ccccc2o1,i,-2,i,0.17,i,i,.,.,.
CC(C)c1ccc(NC(=O)CSc2n[nH]c(=O)n2C2CC2)cc1,i,-11,i,-1.8,i,i,.,.,.
Cc1noc(C)c1CSc1nc2ccccc2c(=O)n1-c1ccc(Cl)cc1,i,-6,i,0.07,i,i,i,i,i
COc1ccccc1C(CNC(=O)C(CCSC)NC(=O)c1ccccc1Cl)N1CCCC1 (stereo not drawn),.,.,i,.,.,.,.,.,.
CCOC(=O)c1c(S(=O)(=O)N2CCC(C)CC2)c(C)n(C)c1C,i,-6,i,-1,i,i,.,.,.
COc1cc(/C=N/OCC(=O)NC2CCCCC2)ccc1OCc1ccccc1,i,-2,i,-0.55,i,i,.,.,.
CCCC[C@@H]1CCCO[C@@](C(=O)NCc2ccc(C)o2)(C(F)(F)F)C1,i,-9,i,0.12,i,i,i,i,i
O=C(Nc1cccc(Cl)c1)C1C2CCC3C(CCC21)C3(Cl)Cl (stereo not drawn),i,-15,i,-0.86,i,i,i,i,i
